Data as given in the EternaBench riboswitch data.

System: MS2 coat protein
Experiment: apparent Kd, MS2 coat protein; higher = weaker binding; RNA-MaP array; FMN 200 µM where present
Method in brief: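 Green signal from SNAP-549-labelled MS2 coat protein was normalised to red-channel RNA signal and to the median Fmax of control clusters. The protein was titrated from 0.7 or 1.5 nM, doubling to 3 µM, without and then with constant ligand, over designs transcribed by stalled E. coli RNA polymerase on Illumina sequencing-chip clusters, in 100 mM Tris-HCl pH 7.5, 80 mM KCl, 4 mM MgCl2, BSA, DTT, yeast tRNA and Tween-20. The apparent Kd is the median of filtered per-cluster binding-curve fits.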

[1] = designed as: ON switch for flavin mononucleotide, no ligand
[2] = ligand present: flavin mononucleotide, designed as: ON switch for flavin mononucleotide
[3] = designed as: OFF switch for flavin mononucleotide, no ligand
[4] = ligand present: flavin mononucleotide, designed as: OFF switch for flavin mononucleotide

Row | Sequence | apparent Kd [1] | apparent Kd [2] | apparent Kd [3] | apparent Kd [4]
1 | GAAUUCGCAUGAGGAUAUGCACUCAUUUCAUGUGCAGAAGGUAUUUCAUUAGACAUGAGGAUCACCCAUGUAUUGGUCAAUAAC | 19.1 nM | 16.1 nM |  | 
2 | GGACGUCACAUUAACAUGAGGAUCACCCAUGUCAAAGGACAUGAGGAUAUGGAUCCUAAUUGGAUCCAGAAGGCAUGGACGUCC | 398 nM | 34.3 nM |  | 
3 | GCACGAGACUAAGGAUAUGGAGUGUCUACAUUAAACAUGAGGAUCACCCAUGUAGGGAGUAUGAUUCAGAAGGUAGAGACGUGC | 331 nM | 48.3 nM |  | 
4 | UUAUUAAACAUUAACAUGAGGAUCACCCAUGUCAAAAGACAUGAGGAUAUGGAUCCUAAUUGGAUCCAGAAGGCAUGUAUUAAU | 156 nM | 15.6 nM |  | 
5 | AUGCGUGGCUAGGAUAUCGAGGAAUCUAGCCAGCGAGAAGGAGCCACAUGAGGAUCACCCAUGUGGUGAACCUC |  |  | 22.8 nM | 17.6 nM
6 | UUUUUGUGAGGAUAUUAGUAGUAAAUGAAUAAAAUUAUUACUGAGAAGGCACAUGAGGAUCACCCAUGUUCCUU |  |  | 15.1 nM | 71.8 nM
7 | CACCGUUAGCGAGGAUAUCGUACAUGAGGAUCACCCAUGUAAUAAAUGAGAAUUUCGGAUGUAUGCGAGAAGGCGCGAAUCGGC |  |  | 52.9 nM | 40.6 nM
8 | UUAUUAUGUGUAGGAUAUGCAUAUCAUUAUUAUGCAGAAGGACAUGAGGAUCACCCAUGUAUAUUAUUAUUAUAUAUUAUAUAU |  |  | 15.3 nM | 16.6 nM
9 | UGGUACUAGGGAGGAUAUGGGAAGAUACAUGAGGAUCACCCAUGUAUAAGAAUGCCGAGAGGCAACUAGAAGGCCCUAGUACCU | 10.8 nM | 5.48 nM |  | 
10 | GGGCCCGGAGGAUAUACAUGAGGAUCACCCAUGUAGGGCCCGGGUAUUCCCGGGCCCUGUAGAAGGCCGGGUUU |  |  | 14.3 nM | 18.8 nM
11 | CUCAUGUGAGGAUAUUCGGGCGGGCUCGUUUGGGUUUGUUUGGAGAAGGUACAUGAGGAUCACCCAUGUGCUGG |  |  | 218 nM | 77.8 nM
12 | ACACAUGAGGAUCACCCAUGUACGCGCUGACAGGAGGUCUCACAGGAUAUAUGUGGUGAUGCUACAUAGAAGGGUGAUACCGCG | 233 nM | 49.5 nM |  | 
13 | GGUACUCAAAGAGUACCAAUACGAACAUGAGGAUCACCCAUGUAGGAUAUGCUACUAAAAGAGUAGCAGAAGGACAUGUGCCUA |  |  | 13.5 nM | 75.4 nM
14 | AUCAGCUCGUCAGGAUAUACGUCACUGCGUCAGCCGUGUGGUAAGAUCACAUGAGGAUCACCCAUGUAGAAGGGACGAGCUGAU |  |  | 16.6 nM | 247 nM
15 | ACUUCACAUGAGGAUCACCCAUGUCAGGCCGGACUAGGAUAUUAUCAUGCAGCGUAACCGUAAGAAGGAGUUGGAU | 88.3 nM | 187 nM |  | 
16 | CAGCGAAAGCUGAAUCUGUAGAGAGAGGAUAUACAUCAUAAGAUGCAUACAUGAGGAUCACCCAUGUAGAAGGCUCUCUACAGU |  |  | 5.49 nM | 6.83 nM
17 | GCUGGUCGAGGAUAUGCAAUCGUGCUUCGGCACGUAAGGUCACAUGAGGAUCACCCAUGUAGAAGGUGACCAGC |  |  | 17.1 nM | 23.3 nM
18 | CCUGGAGGAAAACAGACGAAGUGGCCAGAAGGUGAAUGCCACAUGAGGAUCACCCAUGUUUCGAUCAAGGAUAUGGUUUCUCAC | 329 nM | 161 nM |  | 

Row | Sequence | apparent Kd [1] | apparent Kd [2] | apparent Kd [3] | apparent Kd [4]
19 | GGAUGACAAAGUCAUCCUAAACGAACAUGAGGAUCACCCAUGUAGGAUAUGCUACUGAAACAGUAGCAGAAGGACAUGUGCCUU |  |  | 31.1 nM | 211 nM
20 | UGGCUACAUGAGGAUCACCCAUGUCAGGAUAUGCCGUUAAAUUAACAUCAACGUACGGGUAGAAGGGACUGCGU |  |  | 24.3 nM | 23 nM
21 | GUAGCAUACCGAGGAUAUUCAUACAAUAAAUAAACAUGAGGAUCACCCAUGUGGCGAAAGCCUAGGGAGAAGGCGGAAUGCUAC | 154 nM | 21.8 nM |  | 
22 | GAUGCAUAUGAGAAGGCGAUCAUGAAACAUGAUCGAGGAUAUCAUGUAAACAUGAGGAUCACCCAUGUAUGGGUAAAGUGCAUC | 392 nM | 27.7 nM |  | 
23 | UGGUAGGGAGGAUAUCGGAGACCAAACAUGAGGAUCACCCAUGUGCCAUCCCGUGUAUCUUGAGAAGGUUCUACCA |  |  | 14.8 nM | 23.4 nM
24 | AUAUGAUAGAUAGGAUAUACAGAUGAAUAAUAAGUAGAAGGAUCAAAUGGGAAUUAUACAUGAGGAUCACCCAUGUUUUUGGAU | 50.1 nM | 32.1 nM |  | 
25 | ACUGACAUGAGGAUCACCCAUGUCUUGGAUAGGCCAAAUUCACAGGAUAUGCAUGAGGACAGCGUGCAGAAGGGUGAUGCAAUG | 54.6 nM | 25.5 nM |  | 
26 | GUGUGCUGAGGAUAUACACAGGAAUAGAAGAUAAGAUAAUCACAUGAGGAUCACCCAUGUAGAAGGCAGAGUGU |  |  | 15.2 nM | 17.3 nM
27 | UAGAUGGGAGGAUAUACGUAGAUGCAGGUUCGUGUGGUGCUACAUGAGGAUCACCCAUGUAGAAGGCCCGUCUU |  |  | 14.8 nM | 48.9 nM
28 | GUAGCAUACCGAGGAUAUUCAUAUAAUAAGUAAACAUGAGGAUCACCCAUGUAGCGAGAGCCUUGGGAGAAGGCGGAAUGCUAC | 337 nM | 58.1 nM |  | 
29 | GGGCACAUCGGAGGAUAUCAUGUAAAUACAUGAGGAUCACCCAUGUCGAUGGAGACAUCGGAGAUUGAGAAGGCCGAUGUACCG | 191 nM | 9.02 nM |  | 
30 | CAAGGCGGUGAAGGAUAUACACGGGCGUUGCCAAACAUGAGGAUCACCCAUGUAGAAGGUCACCCUGAGAAGGCUUUAUGCCAU |  |  | 382 nM | 45.2 nM
31 | ACCAUACAUGAGGAUCACCCAUGUUAGGAUAUGAGAGACCCACAUAGUCCUGGUAGCAUCAGAAGGAGCAGGGU |  |  | 20.6 nM | 23.7 nM
32 | UGGAAGGUAUGAGGAUAUGCAUGCGAAACGCAUGCAGAAGGCAUGUCAAUAGACAUGAGGAUCACCCAUGUAUUAUCCUUCCAA | 455 nM | 41.7 nM |  | 
33 | GUCACACACUGCUCCGUGUCUGACAUGAGGAUCACCCAUGUGAGAAGGUAGCGUCGAAGCAACGUUAAGGAUAUCACGUGCAGU |  |  | 6.68 nM | 8.39 nM
34 | UUAAUGUGAGGAUAUGGUAAAGAUAAGAUGAUGAAAGAACUCCAGAAGGCACAUGAGGAUCACCCAUGUAGAUG |  |  | 39.5 nM | 86.6 nM
35 | UGGUACAUCGGAGGAUAUCAUGUAUAUACAUGAGGAUCACCCAUGUCGAUGGAGACAUCGGAGAUUGAGAAGGCCGAUGUACCU | 799 nM | 33.3 nM |  | 
36 | CUUUUGUGAGGAUAUUAGUAGUAAAUAAAUAAAAUUACUACUGAGAAGGCACAUGAGGAUCACCCAUGUUCUUC |  |  | 19.4 nM | 93.8 nM
